We go through 3 compounds from ChEMBL document CHEMBL4308835, “Fluorine-Substituted Pyrrolo[2,3- d]Pyrimidine Analogues with Tumor Targeting via Cellular Uptake by Folate Receptor α and the Proton-Coupled Folate Transporter and Inhibition of de Novo Purine Nucleotide Biosynthesis” (J Med Chem, 2018).

pIC50, pKi: −log10 of the molar value. Calls of active or inactive are those of the source. No cut-off for these calls is given here.

The target in test [1] is T1, Reduced folate transporter (Homo sapiens) (UniProt P41440).
T1 sequence (whole entry): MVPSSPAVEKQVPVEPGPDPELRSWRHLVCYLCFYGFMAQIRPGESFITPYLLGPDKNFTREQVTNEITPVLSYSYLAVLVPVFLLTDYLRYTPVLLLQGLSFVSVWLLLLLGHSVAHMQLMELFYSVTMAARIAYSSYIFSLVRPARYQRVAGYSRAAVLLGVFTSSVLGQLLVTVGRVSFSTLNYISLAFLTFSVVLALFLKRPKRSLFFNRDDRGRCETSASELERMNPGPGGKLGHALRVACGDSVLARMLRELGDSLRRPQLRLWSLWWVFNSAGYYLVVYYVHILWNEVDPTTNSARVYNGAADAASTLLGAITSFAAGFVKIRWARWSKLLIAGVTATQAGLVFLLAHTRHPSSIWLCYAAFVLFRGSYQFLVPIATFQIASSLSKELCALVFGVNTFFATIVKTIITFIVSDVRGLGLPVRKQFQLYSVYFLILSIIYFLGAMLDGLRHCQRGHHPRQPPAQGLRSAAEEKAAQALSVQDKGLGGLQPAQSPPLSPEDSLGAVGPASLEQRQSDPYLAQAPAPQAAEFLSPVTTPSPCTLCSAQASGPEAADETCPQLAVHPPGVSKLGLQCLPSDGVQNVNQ
Description: Inhibition of human RFC2 expressed in human HeLa R1-11 cells assessed as reduction in [3H]MTX uptake at pH 7.2 at 10 uM measured over 2 mins relative to control. The format is cell-based.

The nature of test [2]: Antiproliferative activity in Chinese hamster R2 cells deficient in RFC, PCFT, and FRalpha assessed as reduction in cell growth after 96 hrs by Cell-Titer Blue assay. The note with it: Cricetulus griseus, R2, 96 h. The format is cell-based.
Test [3] concerns the target T2, Proton-coupled folate transporter (Homo sapiens) (UniProt Q96NT5).
T2 sequence (whole entry): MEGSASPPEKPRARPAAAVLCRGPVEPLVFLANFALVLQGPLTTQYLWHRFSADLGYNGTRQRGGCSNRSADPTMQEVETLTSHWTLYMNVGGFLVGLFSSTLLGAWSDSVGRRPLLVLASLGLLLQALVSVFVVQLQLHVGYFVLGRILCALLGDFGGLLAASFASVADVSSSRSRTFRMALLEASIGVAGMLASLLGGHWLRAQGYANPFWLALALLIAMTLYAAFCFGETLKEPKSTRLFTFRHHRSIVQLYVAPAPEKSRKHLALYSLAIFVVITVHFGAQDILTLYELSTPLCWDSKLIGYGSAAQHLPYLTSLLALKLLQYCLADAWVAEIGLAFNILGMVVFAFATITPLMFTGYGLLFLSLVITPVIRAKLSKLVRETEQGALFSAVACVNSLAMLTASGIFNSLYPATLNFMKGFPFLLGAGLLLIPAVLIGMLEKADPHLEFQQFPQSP
As to the kind of experiment: Inhibition of human PCFT expressed in Chinese hamster R2/PCFT4 cells assessed as reduction in [3H]MTX uptake at pH 5.5 at 10 uM measured over 2 mins relative to control. It counts as cell-based.

The subject of test [4] is IGROV-1. Description: Antiproliferative activity against FRalpha […] human IGROV1 KD4 cells after 96 hrs by Cell-Titer Blue assay. It counts as functional, cell-based. The note with it: IGROV-1, 96 h.
The target of test [5] is T2, Proton-coupled folate transporter (Homo sapiens). Description: Inhibition of human PCFT expressed in Chinese hamster R2/PCFT4 cells assessed as reduction in [3H]MTX uptake at pH 5.5 at 1 to 10 uM measured over 2 mins. The format is cell-based.
Test [6] concerns IGROV-1. Description: Antiproliferative activity against FRalpha […] human IGROV1 KD10 cells after 96 hrs by Cell-Titer Blue assay. The format is functional, cell-based. The note with it: IGROV-1, 96 h.
For test [7], the system named is IGROV-1. As to the kind of experiment: Antiproliferative activity against human IGROV1 cells harboring non targeted control shRNA sequence after 96 hrs by Cell-Titer Blue assay. It counts as functional, cell-based. The conditions noted are these: IGROV-1, 96 h.
For test [8], the target named is Folate receptor alpha (Homo sapiens) (UniProt P15328). Description: Displacement of [3H]folic acid from human FRalpha expressed in Chinese hamster RT16 cells at 10 to 1000 nM after 15 mins. It counts as cell-based. The procedure, abridged: (§1)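 RT16 (FRα) or D4 (FRβ) CHO cells at ~80% confluence were washed with PBS at 4 °C, then with pH 3.5 acetate buffer to strip bound folate, then HEPES-buffered saline pH 7.4. Cells were incubated with 50 nM [³H]folic acid plus competitor (10–1000 nM) for 15 min at 4 °C, washed, and solubilized in NaOH. Bound radioactivity was normalized to protein.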
Folate receptor alpha (Homo sapiens), sequence (P15328 25-234 limits assumed): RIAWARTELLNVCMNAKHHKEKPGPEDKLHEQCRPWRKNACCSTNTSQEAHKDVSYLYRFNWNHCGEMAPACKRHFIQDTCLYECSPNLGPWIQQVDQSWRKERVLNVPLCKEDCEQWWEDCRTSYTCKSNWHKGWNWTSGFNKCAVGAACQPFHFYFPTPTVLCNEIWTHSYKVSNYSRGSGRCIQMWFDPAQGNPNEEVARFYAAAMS
A general note: In a radioligand displacement assay an active substance lowers the binding of a labelled ligand.

Test [9] addresses T3, Proton-coupled folate transporter (Homo sapiens, UniProt Q96NT5).
T3 sequence (Q96NT5 whole entry): T2 sequence (whole entry)
Description: Inhibition of human PCFT expressed in Chinese hamster R2/PCFT4 cells assessed as reduction in [3H]MTX uptake at pH 5.5 measured over 2 mins by Dixon plot analysis. It counts as cell-based. The procedure, abridged: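 Competitor concentrations ranged from 0.05 to 0.5 μM. Ki was obtained by Dixon plot. Mean ± SE of four independent experiments.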

Test [10] deals with T4, Trifunctional purine biosynthetic protein adenosine-3 (Homo sapiens, UniProt P22102).
T4 sequence (P22102 whole entry): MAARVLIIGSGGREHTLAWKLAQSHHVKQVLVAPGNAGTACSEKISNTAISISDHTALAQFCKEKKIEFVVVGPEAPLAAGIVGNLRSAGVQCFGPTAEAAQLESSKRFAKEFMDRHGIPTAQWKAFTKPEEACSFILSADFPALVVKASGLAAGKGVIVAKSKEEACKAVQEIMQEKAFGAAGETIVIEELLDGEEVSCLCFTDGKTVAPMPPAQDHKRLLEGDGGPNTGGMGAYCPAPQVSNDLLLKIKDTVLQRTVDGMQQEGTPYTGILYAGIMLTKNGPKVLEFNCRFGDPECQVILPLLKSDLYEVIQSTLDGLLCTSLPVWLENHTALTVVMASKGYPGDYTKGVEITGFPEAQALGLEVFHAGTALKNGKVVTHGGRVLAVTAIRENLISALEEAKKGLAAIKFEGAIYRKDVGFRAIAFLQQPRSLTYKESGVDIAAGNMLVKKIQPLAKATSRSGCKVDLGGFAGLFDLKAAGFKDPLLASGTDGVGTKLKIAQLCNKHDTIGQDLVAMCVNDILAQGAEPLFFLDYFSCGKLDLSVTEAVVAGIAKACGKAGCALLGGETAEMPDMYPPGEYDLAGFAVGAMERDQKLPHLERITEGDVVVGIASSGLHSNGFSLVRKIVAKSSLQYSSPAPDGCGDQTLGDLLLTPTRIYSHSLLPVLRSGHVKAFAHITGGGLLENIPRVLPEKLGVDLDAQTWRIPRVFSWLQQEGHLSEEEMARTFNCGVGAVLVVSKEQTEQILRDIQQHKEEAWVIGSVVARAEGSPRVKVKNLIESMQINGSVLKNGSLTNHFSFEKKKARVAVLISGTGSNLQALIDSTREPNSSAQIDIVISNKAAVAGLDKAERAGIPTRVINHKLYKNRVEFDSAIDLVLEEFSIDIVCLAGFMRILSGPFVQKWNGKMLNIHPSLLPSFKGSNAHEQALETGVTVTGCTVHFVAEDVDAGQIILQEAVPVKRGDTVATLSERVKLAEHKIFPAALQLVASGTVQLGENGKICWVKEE
Description: Inhibition of GARFTase in human IGROV1 cells assessed as decrease in incorporation of [14C(U)glycine into [14C]formyl GAR formation after 24 hrs. It counts as cell-based.

Test [11] addresses T2, Proton-coupled folate transporter (Homo sapiens). As to the kind of experiment: Inhibition of human PCFT expressed in Chinese hamster R2/PCFT4 cells assessed as reduction in [3H]MTX uptake at pH 5.5 at 1 uM measured over 2 mins relative to control. The format is cell-based.
For test [12], the system named is IGROV-1. Description: Antiproliferative activity against wild type human IGROV1 cells after 96 hrs by Cell-Titer Blue assay. It counts as functional, cell-based. The note with it: IGROV-1, 96 h.
Test [13] in a line: Binding affinity to human RFC expressed in Chinese hamster PC43-10 cells assessed as antiproliferative activity measured as reduction in cell growth after 96 hrs by Cell-Titer Blue assay.
For test [14], the target named is Folate receptor beta (Homo sapiens) (UniProt P14207). Description: Displacement of [3H]folic acid from human FRbeta expressed in Chinese hamster D4 cells at 10 to 1000 nM after 15 mins. The format is cell-based. The procedure, abridged: as §1
Folate receptor beta (Homo sapiens), sequence (P14207 17-230 limits assumed): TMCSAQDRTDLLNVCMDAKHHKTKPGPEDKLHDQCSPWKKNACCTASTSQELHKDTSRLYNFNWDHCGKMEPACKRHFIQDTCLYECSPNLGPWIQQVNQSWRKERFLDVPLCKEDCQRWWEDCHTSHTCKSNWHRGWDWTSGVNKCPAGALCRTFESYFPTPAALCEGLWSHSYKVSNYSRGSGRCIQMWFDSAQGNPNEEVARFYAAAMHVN
Test [15] has as its system A2780. Description: Antiproliferative activity against human A2780 cells after 96 hrs by Cell-Titer Blue assay. It counts as functional, cell-based. The conditions noted are these: A2780, 96 h.
Test [16] is described as follows: Binding affinity to human PCFT expressed in Chinese hamster R2/PCFT4 cells assessed as antiproliferative activity measured as reduction in cell growth after 96 hrs by Cell-Titer Blue assay.
Test [17] concerns the target T1, Reduced folate transporter (Homo sapiens). Description: Inhibition of human RFC2 expressed in human HeLa R1-11 cells assessed as reduction in [3H]MTX uptake at pH 7.2 at 10 uM measured over 2 mins relative to control.
Test [18] has the same target. Description: Inhibition of human RFC2 expressed in human HeLa R1-11 cells assessed as reduction in [3H]MTX uptake at pH 7.2 at 1 uM measured over 2 mins relative to control. It counts as cell-based.
For test [19], the species on record is Homo sapiens. As to the kind of experiment: Selectivity ratio of IC50 for human RFC2 expressed in human HeLa R1-11 cells to IC50 for human PCFT4 expressed in human HeLa R1-11 cells. It counts as cell-based.
The species named for test [20] is Homo sapiens. Description: Selectivity ratio of IC50 for human RFC2 expressed in human HeLa R1-11 cells to IC50 for human FR2 expressed in human HeLa R1-11 cells. The format is cell-based.

As to `Nc1nc2[nH]c(CCCc3csc(C(=O)N[C@@H](CCC(=O)O)C(=O)O)c3)cc2c(=O)[nH]1`, the inhibition in [1] and in [17] was less than 30% each time. In addition, the negative logarithm of the IC50 (pIC50) in test [2] was 6.45; in [4] it was 7.09; in test [6] it was 7.52; in [7], 7.89; in [10], 9.00; in test [12], 7.92. Besides, the negative logarithm of the IC50 (pIC50) in [13] is 6.71; in test [15] it was 7.66; in test [16], 8.27. For the same compound, the inhibition entry in test [3], in [5], in [8], in test [11] and in test [14] was “Active” each time. Further, the pKi in test [9] is 6.55.
Consider `Nc1nc2[nH]c(CCCc3csc(C(=O)N[C@@H](CCC(=O)O)C(=O)O)c3F)cc2c(=O)[nH]1`, for which the inhibition in test [1] was less than 30%; in test [3], 90 to 95%; in test [11] it was 60 to 85%; in test [17], less than 30%. Besides, the negative-log IC50 (pIC50) is 7.69 in test [2]; 7.07 in [4]; 7.37 in test [6]; 8.25 in test [7]; 8.92 in [10]; 8.16 in test [12]. In test [15], the pIC50 was 8.12. In addition, the inhibition result in test [5], in [8] and in [14] was “Active” each time. In addition, the negative logarithm of the Ki (pKi) in test [9] is 7.15.
In the case of `Nc1nc2[nH]c(CCCc3ccc(C(=O)N[C@@H](CCC(=O)O)C(=O)O)c(F)c3)cc2c(=O)[nH]1`, the inhibition entry in [1] and in test [18] was “inactive” in each case. Moreover, the negative logarithm of the IC50 (pIC50) in test [2] was 6.85; in [4], 7.39; in test [6], 7.72; in test [7] it was 8.94; in [10] it was 8.60 to 9.00; in test [12] it was 8.78. In test [15], this compound had a negative-log IC50 (pIC50) of 8.67. The results for the inhibition in test [3] and in [11] were 90 to 95% and 60 to 85%, respectively. Besides, the inhibition result in [5] was “Active”. In [9], the pKi is 6.59. Also, the Ratio IC50 in test [19] turned out to be 92; in [20], 97.

As a reminder, the inhibition is the relative decrease from the control value, in per cent. Broadly, the pIC50 is −log10 of the IC50, conventionally taken in molar units. A word on the pKi: it is the negative decadic logarithm of the Ki, by convention in mol/L.
